# ChEMBL document CHEMBL1143122, “Novel analogs of D-e-MAPP and B13. Part 1: synthesis and evaluation as potential anticancer agents” (Bioorg Med Chem, 2008)
# What was measured:
# Format in all cases: functional
# [1] = tested on: TK-10; experiment: Antiproliferative activity against human TK10 cells after 48 hrs; settings: TK-10, 48 h
# How it was run: (§1)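 NCI 60-cell-line screen. Lines grown in RPMI 1640 with 5% fetal bovine serum and 2 mM L-glutamine, plated at 5,000–40,000 cells/well according to doubling time, left 24 h at 37 °C in 5% CO2. Drug stocks in DMSO at 400-fold the top final concentration. Five 10-fold dilutions, 10−4 to 10−8 M, incubated 48 h. Growth read spectrophotometrically as net protein; GI50 taken as 50% reduction.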
# [2] = tested on: A498; experiment: Antiproliferative activity against human A498 cells after 48 hrs; settings: A498, 48 h
# How it was run: (§2)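 NCI 60-cell screen. Cells were grown in RPMI 1640 with 5% FBS and 2 mM L-glutamine, then plated at 5,000–40,000 cells/well according to doubling time and preincubated for 24 h at 37 °C in 5% CO2. Compounds were dissolved in DMSO at 400× the top final concentration and tested at five 10-fold dilutions from 10−4 to 10−8 M for 48 h. Growth was read spectrophotometrically; GI50 is 50% net protein reduction.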
# [3] = tested on: NCI-H460; experiment: Antiproliferative activity against human NCI-H460 cells after 48 hrs; settings: NCI-H460, 48 h; how it was run: as §2
# [4] = tested on: SF-539; experiment: Antiproliferative activity against human SF539 cells after 48 hrs; settings: SF-539, 48 h; how it was run: as §2
# [5] = tested on: 786-0; experiment: Antiproliferative activity against human 786-0 cells after 48 hrs; settings: 786-0, 48 h; how it was run: as §2
# [6] = tested on: ACHN; experiment: Antiproliferative activity against human ACHN cells after 48 hrs; how it was run: as §2
# [7] = tested on: K562; experiment: Antiproliferative activity against human K562 cells after 48 hrs; settings: K562, 48 h; how it was run: as §2
# [8] = tested on: SF-295; experiment: Antiproliferative activity against human SF295 cells after 48 hrs; settings: SF-295, 48 h; how it was run: as §2
# [9] = tested on: HCC 2998; experiment: Antiproliferative activity against human HCC2998 cells after 48 hrs; settings: HCC 2998, 48 h; how it was run: as §2
# [10] = tested on: SK-MEL-2; experiment: Antiproliferative activity against human SKMEL2 cells after 48 hrs; settings: SK-MEL-2, 48 h; how it was run: as §2
# [11] = tested on: SK-MEL-28; experiment: Antiproliferative activity against human SKMEL28 cells after 48 hrs; settings: SK-MEL-28, 48 h; how it was run: as §2
# [12] = tested on: DU-145; experiment: Antiproliferative activity against human DU145 cells after 48 hrs; settings: DU-145, 48 h; how it was run: as §2
# [13] = tested on: SK-OV-3; experiment: Antiproliferative activity against human SKOV3 cells after 48 hrs; settings: SK-OV-3, 48 h; how it was run: as §2
# [14] = tested on: LOX IMVI; experiment: Antiproliferative activity against human LOXIMVI cells after 48 hrs; how it was run: as §2
# [15] = tested on: NCI-H23; experiment: Antiproliferative activity against human NCI-H23 cells after 48 hrs; settings: NCI-H23, 48 h; how it was run: as §2
# [16] = tested on: HCT-116; experiment: Antiproliferative activity against human HCT116 cells after 48 hrs; settings: HCT-116, 48 h; how it was run: as §2
# [17] = tested on: Malme-3M; experiment: Antiproliferative activity against human MALME3M cells after 48 hrs; how it was run: as §2
# [18] = tested on: UO-31; experiment: Antiproliferative activity against human UO31 cells after 48 hrs; settings: UO-31, 48 h; how it was run: as §1
# [19] = tested on: MDA-MB-231; experiment: Antiproliferative activity against human MDA-MB-231 cells after 48 hrs; settings: MDA-MB-231, 48 h; how it was run: as §2
# [20] = tested on: U-251; experiment: Antiproliferative activity against human U251 cells after 48 hrs; settings: U-251, 48 h; how it was run: as §1
# [21] = Antiproliferative activity against human NCI-ADR-RES cells after 48 hrs; how it was run: as §2
# [22] = tested on: MOLT-4; experiment: Antiproliferative activity against human MOLT4 cells after 48 hrs; settings: MOLT-4, 48 h; how it was run: as §2
# [23] = tested on: OVCAR-4; experiment: Antiproliferative activity against human OVCAR4 cells after 48 hrs; settings: OVCAR-4, 48 h; how it was run: as §2
# [24] = tested on: BT-549; experiment: Antiproliferative activity against human BT549 cells after 48 hrs; settings: BT-549, 48 h; how it was run: as §2
# [25] = tested on: NCI-H522; experiment: Antiproliferative activity against human NCI-H522 cells after 48 hrs; settings: NCI-H522, 48 h; how it was run: as §2
# [26] = tested on: A549; experiment: Antiproliferative activity against human A549 cells after 48 hrs; settings: A549, 48 h; how it was run: as §2
# [27] = tested on: SF-268; experiment: Antiproliferative activity against human SF268 cells after 48 hrs; settings: SF-268, 48 h; how it was run: as §2
# [28] = tested on: COLO 205; experiment: Antiproliferative activity against human COLO205 cells after 48 hrs; settings: COLO 205, 48 h; how it was run: as §2
# [29] = tested on: MDA-MB-435; experiment: Antiproliferative activity against human MDA-MB-435 cells after 48 hrs; settings: Homo sapiens, MDA-MB-435, 48 h; how it was run: as §2
# [30] = read-out: Log LC50 (the source's name) (converted)
smiles,measurement,setting,value
C[C@H](NC(=O)CCCCCCCCCCCCCCC[n+]1ccccc1)[C@H](O)c1ccccc1.[Br-],GI50,[1],14.5 µM
same,CC50,[1]; [30],56.2 µM
same,TGI,[1]; read-out: Log TGI (converted),28.2 µM
same,GI50,[2],17.8 µM
same,CC50,[2]; [30],57.5 µM
same,TGI,[2]; read-out: Log TGI (converted),32.4 µM
same,GI50,[3],2.82 µM
same,CC50,[3]; [30],41.7 µM
same,TGI,[3]; read-out: Log TGI (converted),13.2 µM
same,GI50,[4],3.39 µM
same,LC50,[4],39.8 µM
same,TGI,[4]; read-out: Log TGI (converted),14.1 µM
same,GI50,[5],10.2 µM
same,CC50,[5]; [30],49 µM
same,TGI,[5]; read-out: Log TGI (converted),22.4 µM
same,GI50,[6],21.9 µM
same,CC50,[6]; [30],91.2 µM
same,TGI,[6]; read-out: Log TGI (converted),44.7 µM
same,GI50,[7],0.912 µM
same,LC50,[7],77.6 µM
same,TGI,[7]; read-out: Log TGI (converted),15.8 µM
same,GI50,[8],14.5 µM
same,LC50,[8],53.7 µM
same,TGI,[8]; read-out: Log TGI (converted),27.5 µM
same,GI50,[9],1.55 µM
same,CC50,[9]; [30],30.9 µM
same,TGI,[9]; read-out: Log TGI (converted),7.41 µM
same,GI50,[10],2.88 µM
same,LC50,[10],60.3 µM
same,TGI,[10]; read-out: Log TGI (converted),7.41 µM
same,GI50,[11],2.34 µM
same,LC50,[11],20.4 µM
same,TGI,[11]; read-out: Log TGI (converted),6.03 µM
same,GI50,[12],12.6 µM
same,CC50,[12]; [30],50.1 µM
same,TGI,[12]; read-out: Log TGI (converted),25.1 µM
same,GI50,[13],3.31 µM
same,CC50,[13]; [30],35.5 µM
same,TGI,[13]; read-out: Log TGI (converted),12 µM
same,GI50,[14],4.07 µM
same,LC50,[14],44.7 µM
same,TGI,[14]; read-out: Log TGI (converted),14.8 µM
same,GI50,[15],2.95 µM
same,CC50,[15]; [30],49 µM
same,TGI,[15]; read-out: Log TGI (converted),15.5 µM
same,GI50,[16],3.47 µM
same,LC50,[16],38.9 µM
same,TGI,[16]; read-out: Log TGI (converted),14.8 µM
same,GI50,[17],2.45 µM
same,LC50,[17],20 µM
same,TGI,[17]; read-out: Log TGI (converted),5.89 µM
same,GI50,[18],28.8 µM
same,LC50,[18],> 100 µM
same,TGI,[18]; read-out: Log TGI (converted),95.5 µM
same,GI50,[19],3.24 µM
same,LC50 (50% lethal concentration),[19],42.7 µM
same,TGI,[19]; read-out: Log TGI (converted),33.1 µM
same,GI50,[20],2.95 µM
same,CC50,[20]; [30],38.9 µM
same,TGI,[20]; read-out: Log TGI (converted),13.8 µM
same,GI50,[21],> 100 µM
same,LC50,[21],> 100 µM
same,TGI,[21]; read-out: Log TGI (converted),> 100 µM
same,GI50,[22],4.9 µM
same,LC50,[22],63.1 µM
same,TGI,[22]; read-out: Log TGI (converted),18.6 µM
same,GI50,[23],1.66 µM
same,LC50,[23],42.7 µM
same,TGI,[23]; read-out: Log TGI (converted),12.3 µM
same,LC50,[24],8.71 µM
same,TGI,[24]; read-out: Log TGI (converted),0.851 µM
same,GI50,[25],2.04 µM
same,CC50,[25]; [30],50.1 µM
same,TGI,[25]; read-out: Log TGI (converted),13.2 µM
same,GI50,[26],5.13 µM
same,CC50,[26]; [30],67.6 µM
same,TGI,[26]; read-out: Log TGI (converted),21.9 µM
same,GI50,[27],3.24 µM
same,LC50,[27],43.7 µM
same,TGI,[27]; read-out: Log TGI (converted),13.2 µM
same,GI50,[28],1.05 µM
same,CC50,[28]; [30],31.6 µM
same,TGI,[28]; read-out: Log TGI (converted),4.9 µM
same,GI50,[29],2.63 µM
same,LC50,[29],25.7 µM
same,TGI,[29]; read-out: Log TGI (converted),7.24 µM
